# Measurements as given in ChEMBL document CHEMBL4842395, “Design and Synthesis of Oleanolic Acid Trimers to Enhance Inhibition of Influenza Virus Entry” (ACS Med Chem Lett, 2021).
# Columns and labels:
# [1] = Selectivity ratio of CC50 for MDCK cells to IC50 for Influenza A virus A/WSN/33(H1N1) infected in MDCK cells; format: toxicity, cell-based; settings: dog, read-out: Ratio CC50/IC50
# Method in brief: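 Selectivity index calculated as CC50 (uninfected MDCK cells, CellTiter-Glo) divided by IC50 (inhibition of A/WSN/33 H1N1-induced CPE in MDCK cells).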
# [2] = test system: Influenza A virus; test: Antiviral activity against Influenza A virus (A/WSN/1933(H1N1)) infected in MDCK cells assessed as inhibition of virus-induced cytopathic effect at 100 uM measured after 40 hrs incubation by inverted microscpic imaging analysis; format: functional
# Method in brief: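 MDCK cells infected with influenza A/WSN/33 (H1N1), with compounds at 100 μM. Viral CPE judged by direct microscopic observation. DMSO served as the negative control and oseltamivir phosphate as the positive control. Triplicate experiments, with standard deviations.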
# [3] = Cytotoxicity against MDCK cells assessed as reduction in cell viability by CellTiter-Glo assay; format: cell-based, Canis lupus familiaris; settings: dog
# Method in brief: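 Viability of normal, uninfected MDCK cells measured by CellTiter-Glo. Medium containing 1% DMSO was the negative control. CC50 is the concentration that reduces viability by 50%.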
# [4] = test system: Influenza A virus; test: Antiviral activity against Influenza A virus (A/WSN/1933(H1N1)) infected in MDCK cells assessed as s reduction in virus-induced cytopathic effect after 40 hrs incubation by CellTiter-Glo assay; format: functional, organism-based
# Method in brief: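 CPE-based dose–response in MDCK cells infected with A/WSN/33 (H1N1), using the CellTiter-Glo viability read-out. Medium with 1% DMSO was the negative control and oseltamivir phosphate the positive control. IC50 is the concentration giving 50% inhibition of virus-induced CPE. Means of duplicate samples from three independent experiments.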
# [5] = test system: Influenza B virus; test: Antiviral activity against Influenza B virus (B/Sichuan/531/2018(Victoria)) infected in cells assessed as reduction in infected cells; format: functional, organism-based
# [6] = Selectivity index, ratio of CC50 for MDCK cells to IC50 for antiviral activity against Influenza A virus (A/Hong Kong/4801/2014 (H3N2)); format: toxicity; settings: dog, read-out: Ratio CC50/IC50
# [7] = test system: Influenza A virus; test: Antiviral activity against Influenza A virus (A/Hong Kong/4801/2014 (H3N2)) infected in cells assessed as reduction in infected cells; format: functional, organism-based
Compound,selectivity ratio [1],inhibition at 100 µM [2] [%],CC50 [3] [µM],IC50 [4] [µM],IC50 [5] [µM],selectivity ratio [6],IC50 [7] [µM]
CC1(C)CC[C@]2(C(=O)NCc3cn(CC(CO)(Cn4cc(CNC(=O)[C@]56CCC(C)(C)C[C@H]5C5=CC[C@@H]7[C@@]8(C)CC[C@H](O)C(C)(C)[C@@H]8CC[C@@]7(C)[C@]5(C)CC6)nn4)Cn4cc(CNC(=O)[C@]56CCC(C)(C)C[C@H]5C5=CC[C@@H]7[C@@]8(C)CC[C@H](O)C(C)(C)[C@@H]8CC[C@@]7(C)[C@]5(C)CC6)nn4)nn3)CC[C@]3(C)C(=CC[C@@H]4[C@@]5(C)CC[C@H](O)C(C)(C)[C@@H]5CC[C@]43C)[C@@H]2C1,> 21.3,> 80,> 100,4.69,,,
CC1(C)CC[C@]2(C(=O)NCCc3cn(CC(CO)(Cn4cc(CCNC(=O)[C@]56CCC(C)(C)C[C@H]5C5=CC[C@@H]7[C@@]8(C)CC[C@H](O)C(C)(C)[C@@H]8CC[C@@]7(C)[C@]5(C)CC6)nn4)Cn4cc(CCNC(=O)[C@]56CCC(C)(C)C[C@H]5C5=CC[C@@H]7[C@@]8(C)CC[C@H](O)C(C)(C)[C@@H]8CC[C@@]7(C)[C@]5(C)CC6)nn4)nn3)CC[C@]3(C)C(=CC[C@@H]4[C@@]5(C)CC[C@H](O)C(C)(C)[C@@H]5CC[C@]43C)[C@@H]2C1,> 34.8,> 80,> 100,2.87,,,
CC1(C)CC[C@]2(C(=O)O)CC[C@]3(C)C(=CC[C@@H]4[C@@]5(C)CC[C@H](O)C(C)(C)[C@@H]5CC[C@]43C)[C@@H]2C1 [OLEANOLIC_ACID],> 1.38,> 80,> 100,72.3,,,
CC1(C)CC[C@]2(C(=O)NCCOCCn3cc(OCc4cc(COc5cn(CCOCCNC(=O)[C@]67CCC(C)(C)C[C@H]6C6=CC[C@@H]8[C@@]9(C)CC[C@H](O)C(C)(C)[C@@H]9CC[C@@]8(C)[C@]6(C)CC7)nn5)cc(COc5cn(CCOCCNC(=O)[C@]67CCC(C)(C)C[C@H]6C6=CC[C@@H]8[C@@]9(C)CC[C@H](O)C(C)(C)[C@@H]9CC[C@@]8(C)[C@]6(C)CC7)nn5)c4)nn3)CC[C@]3(C)C(=CC[C@@H]4[C@@]5(C)CC[C@H](O)C(C)(C)[C@@H]5CC[C@]43C)[C@@H]2C1,> 5.98,> 80,> 100,16.7,,,
CC1(C)CC[C@]2(C(=O)NCCOCCOCCOCCn3cc(OCc4cc(COc5cn(CCOCCOCCOCCNC(=O)[C@]67CCC(C)(C)C[C@H]6C6=CC[C@@H]8[C@@]9(C)CC[C@H](O)C(C)(C)[C@@H]9CC[C@@]8(C)[C@]6(C)CC7)nn5)cc(COc5cn(CCOCCOCCOCCNC(=O)[C@]67CCC(C)(C)C[C@H]6C6=CC[C@@H]8[C@@]9(C)CC[C@H](O)C(C)(C)[C@@H]9CC[C@@]8(C)[C@]6(C)CC7)nn5)c4)nn3)CC[C@]3(C)C(=CC[C@@H]4[C@@]5(C)CC[C@H](O)C(C)(C)[C@@H]5CC[C@]43C)[C@@H]2C1,> 10.2,> 80,> 100,9.84,,,
CC1(C)CC[C@]2(C(=O)NCCCCc3cn(CC(CO)(Cn4cc(CCCCNC(=O)[C@]56CCC(C)(C)C[C@H]5C5=CC[C@@H]7[C@@]8(C)CC[C@H](O)C(C)(C)[C@@H]8CC[C@@]7(C)[C@]5(C)CC6)nn4)Cn4cc(CCCCNC(=O)[C@]56CCC(C)(C)C[C@H]5C5=CC[C@@H]7[C@@]8(C)CC[C@H](O)C(C)(C)[C@@H]8CC[C@@]7(C)[C@]5(C)CC6)nn4)nn3)CC[C@]3(C)C(=CC[C@@H]4[C@@]5(C)CC[C@H](O)C(C)(C)[C@@H]5CC[C@]43C)[C@@H]2C1,> 3.99,> 80,> 100,25.1,,,
CC1(C)CC[C@]2(C(=O)NCCCCCc3cn(Cc4cc(Cn5cc(CCCCCNC(=O)[C@]67CCC(C)(C)C[C@H]6C6=CC[C@@H]8[C@@]9(C)CC[C@H](O)C(C)(C)[C@@H]9CC[C@@]8(C)[C@]6(C)CC7)nn5)cc(Cn5cc(CCCCCNC(=O)[C@]67CCC(C)(C)C[C@H]6C6=CC[C@@H]8[C@@]9(C)CC[C@H](O)C(C)(C)[C@@H]9CC[C@@]8(C)[C@]6(C)CC7)nn5)c4)nn3)CC[C@]3(C)C(=CC[C@@H]4[C@@]5(C)CC[C@H](O)C(C)(C)[C@@H]5CC[C@]43C)[C@@H]2C1,,> 80,> 100,,,,
CC1(C)CC[C@]2(C(=O)NCCc3cn(Cc4cc(Cn5cc(CCNC(=O)[C@]67CCC(C)(C)C[C@H]6C6=CC[C@@H]8[C@@]9(C)CC[C@H](O)C(C)(C)[C@@H]9CC[C@@]8(C)[C@]6(C)CC7)nn5)cc(Cn5cc(CCNC(=O)[C@]67CCC(C)(C)C[C@H]6C6=CC[C@@H]8[C@@]9(C)CC[C@H](O)C(C)(C)[C@@H]9CC[C@@]8(C)[C@]6(C)CC7)nn5)c4)nn3)CC[C@]3(C)C(=CC[C@@H]4[C@@]5(C)CC[C@H](O)C(C)(C)[C@@H]5CC[C@]43C)[C@@H]2C1,> 3.17,> 80,> 100,31.6,,,
CC1(C)CC[C@]2(C(=O)NCc3cn(Cc4cc(Cn5cc(CNC(=O)[C@]67CCC(C)(C)C[C@H]6C6=CC[C@@H]8[C@@]9(C)CC[C@H](O)C(C)(C)[C@@H]9CC[C@@]8(C)[C@]6(C)CC7)nn5)cc(Cn5cc(CNC(=O)[C@]67CCC(C)(C)C[C@H]6C6=CC[C@@H]8[C@@]9(C)CC[C@H](O)C(C)(C)[C@@H]9CC[C@@]8(C)[C@]6(C)CC7)nn5)c4)nn3)CC[C@]3(C)C(=CC[C@@H]4[C@@]5(C)CC[C@H](O)C(C)(C)[C@@H]5CC[C@]43C)[C@@H]2C1,> 14.6,> 80,> 100,6.86,,,
CC1(C)CC[C@]2(C(=O)NCCCCCc3cn(CC(CO)(Cn4cc(CCCCCNC(=O)[C@]56CCC(C)(C)C[C@H]5C5=CC[C@@H]7[C@@]8(C)CC[C@H](O)C(C)(C)[C@@H]8CC[C@@]7(C)[C@]5(C)CC6)nn4)Cn4cc(CCCCCNC(=O)[C@]56CCC(C)(C)C[C@H]5C5=CC[C@@H]7[C@@]8(C)CC[C@H](O)C(C)(C)[C@@H]8CC[C@@]7(C)[C@]5(C)CC6)nn4)nn3)CC[C@]3(C)C(=CC[C@@H]4[C@@]5(C)CC[C@H](O)C(C)(C)[C@@H]5CC[C@]43C)[C@@H]2C1,> 175,> 80,> 100,0.57,> 100,> 83.3,1.2
CCOC(=O)C1=C[C@@H](OC(CC)CC)[C@H](NC(C)=O)[C@@H](N)C1 [OSELTAMIVIR PHOSPHATE],> 55,> 80,> 100,1.82,> 100,,> 100
